Data taken from ChEMBL document CHEMBL4130442, “Design, synthesis and structure-activity relationship studies of a focused library of pyrimidine moiety with anti-proliferative and anti-metastasis activities in triple negative breast cancer” (Eur J Med Chem, 2017).

What follows are molecules tested on MDA-MB-231 (assay: Antiproliferative activity against human MDA-MB-231 cells incubated for 24 hrs by MTT assay). Conditions: MDA-MB-231, 24 h.
Assay type: functional, cell-based
How it was run: (§1)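 MDA-MB-231 cells grown in DMEM with 10% FBS under 5% CO2 were seeded at 5×10^4 cells/ml. After 24 h, a concentration series was added for 24, 48 or 72 h and viability was read by MTT. IC50 is mean ± SD of triplicates.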
Molecule `O=C(Nc1cccc(Cl)c1)N1CCN(c2nccc(Oc3cc(Cl)cc(Cl)c3)n2)CC1` has an IC50 of 7.9 µM.
Work on `N#Cc1ccc(S(=O)(=O)N2CCN(c3nccc(Oc4cc(Cl)cc(Cl)c4)n3)CC2)cc1` yielded an IC50 of 24.8 µM.
With `O=C(Nc1ccc(C(F)(F)F)cc1)N1CCN(c2nccc(Oc3cc(Cl)cc(Cl)c3)n2)CC1` the IC50 was 1.54 µM.
For `CC(=O)Nc1ccc(C(=O)N2CCN(c3nccc(Oc4cc(Cl)cc(Cl)c4)n3)CC2)cc1`, the IC50 was > 50 µM.
`O=C(c1ccc2ncccc2c1)N1CCN(c2nccc(Oc3cc(Cl)cc(Cl)c3)n2)CC1` was tested, and the IC50 was > 50 µM.
In the case of `COc1cccc(Nc2ccnc(N3CCN(C(=O)Nc4ccccc4Cl)CC3)n2)c1`, the IC50 is reported as 5.26 µM.
`O=C1CC[C@@H](C(=O)N2CCN(c3nccc(Oc4cc(Cl)cc(Cl)c4)n3)CC2)N1` was tested, and the IC50 was > 50 µM.
With `O=C(c1ccc(Cl)cc1Cl)N1CCN(c2nccc(NCc3ccccc3)n2)CC1` the IC50 was 9.79 µM.
For `COc1cccc(Nc2ccnc(N3CCN(C(=O)Nc4ccc(C(F)(F)F)cc4)CC3)n2)c1`, the IC50 was 1.24 µM.
In the case of `O=S(=O)(c1ccc(F)cc1)N1CCN(c2nccc(Oc3cc(Cl)cc(Cl)c3)n2)CC1`, the IC50 is reported as > 50 µM.
`O=C(c1ccc[nH]1)N1CCN(c2nccc(Oc3cc(Cl)cc(Cl)c3)n2)CC1` showed an IC50 of 35.2 µM.
In the case of `COc1cccc(Nc2cc(N3CCN(C(=O)Nc4ccccc4Cl)CC3)ncn2)c1`, the IC50 is reported as 2.8 µM.
With `Cc1cnc(C(=O)N2CCN(c3nccc(Oc4cc(Cl)cc(Cl)c4)n3)CC2)cn1` the IC50 was 34.8 µM.
For `Cc1cccc(C(=O)N2CCN(c3nccc(Oc4cc(Cl)cc(Cl)c4)n3)CC2)c1`, the IC50 was > 50 µM.
For `CC(C)(C(=O)N1CCN(c2nccc(Oc3cc(Cl)cc(Cl)c3)n2)CC1)c1cc(C(F)(F)F)cc(C(F)(F)F)c1`, the IC50 was > 50 µM.
`O=S(=O)(c1ccccc1)N1CCN(c2nccc(Oc3cc(Cl)cc(Cl)c3)n2)CC1` was tested, and the IC50 was > 50 µM.
For `COc1ccccc1S(=O)(=O)N1CCN(c2nccc(Oc3cc(Cl)cc(Cl)c3)n2)CC1`, the IC50 was 16.8 µM.
`O=C(Nc1ccc(C(F)(F)F)cc1)N1CCN(c2nccc(NCc3ccccc3)n2)CC1` gave an IC50 of 2.45 µM.
For `O=C(c1ccc2c(c1)OCO2)N1CCN(c2nccc(Oc3cc(Cl)cc(Cl)c3)n2)CC1`, the IC50 was > 50 µM.
`O=C(c1ccc(Cl)cc1Cl)N1CCN(c2nccc(Oc3cc(Cl)cc(Cl)c3)n2)CC1` was tested, and the IC50 was 11.8 µM.
With `O=S(=O)(c1cccnc1)N1CCN(c2nccc(Oc3cc(Cl)cc(Cl)c3)n2)CC1` the IC50 was 24.8 µM.
Molecule `COc1cccc(Nc2ccnc(N3CCN(C(=O)c4ccc(Cl)cc4Cl)CC3)n2)c1` has an IC50 of 11.3 µM.
With `COc1ccc(S(=O)(=O)N2CCN(c3nccc(Oc4cc(Cl)cc(Cl)c4)n3)CC2)cc1` the IC50 was 46.8 µM.
`O=C(c1ccc(C(F)(F)F)cc1)N1CCN(c2nccc(Oc3cc(Cl)cc(Cl)c3)n2)CC1` showed an IC50 of 12.5 µM.
`O=C(CN1CCOCC1)N1CCN(c2nccc(Oc3cc(Cl)cc(Cl)c3)n2)CC1` gave an IC50 of 37.6 µM.
`O=C(c1cccc(O)c1)N1CCN(c2nccc(Oc3cc(Cl)cc(Cl)c3)n2)CC1` showed an IC50 of 18.4 µM.
In the case of `COc1ccc(NC(=O)N2CCN(c3nccc(Oc4cc(Cl)cc(Cl)c4)n3)CC2)cc1`, the IC50 is reported as 16.4 µM.
Molecule `O=C(Nc1ccccc1Cl)N1CCN(c2nccc(Oc3cc(Cl)cc(Cl)c3)n2)CC1` has an IC50 of 11 µM.
In the case of `O=C(c1ccccc1F)N1CCN(c2nccc(Oc3cc(Cl)cc(Cl)c3)n2)CC1`, the IC50 is reported as > 50 µM.
For `Cc1ccc(NC(=O)N2CCN(c3nccc(Oc4cc(Cl)cc(Cl)c4)n3)CC2)cc1`, the IC50 was 11.6 µM.
`CC(C)(C)c1ccc(S(=O)(=O)N2CCN(c3nccc(Oc4cc(Cl)cc(Cl)c4)n3)CC2)cc1` was tested, and the IC50 was > 50 µM.
`O=C(Nc1ccccc1Cl)N1CCN(c2nccc(NCc3ccccc3)n2)CC1` was tested, and the IC50 was 1.59 µM.
In the case of `O=C([C@H]1Cc2ccccc2N1)N1CCN(c2nccc(Oc3cc(Cl)cc(Cl)c3)n2)CC1`, the IC50 is reported as > 50 µM.
`O=C(Nc1cc(C(F)(F)F)cc(C(F)(F)F)c1)N1CCN(c2nccc(Oc3cc(Cl)cc(Cl)c3)n2)CC1` gave an IC50 of 6.74 µM.
`O=C(c1cccc(C(F)(F)F)c1)N1CCN(c2nccc(Oc3cc(Cl)cc(Cl)c3)n2)CC1` showed an IC50 of 17.9 µM.
Work on `O=C(c1cccc(Cl)c1)N1CCN(c2nccc(Oc3cc(Cl)cc(Cl)c3)n2)CC1` yielded an IC50 of 37.8 µM.
In the case of `COc1cccc(Nc2cc(N3CCN(C(=O)c4ccc(Cl)cc4Cl)CC3)ncn2)c1`, the IC50 is reported as 7.23 µM.
In the case of `O=C(Nc1ccc2ccccc2c1)N1CCN(c2nccc(Oc3cc(Cl)cc(Cl)c3)n2)CC1`, the IC50 is reported as 46.8 µM.
Work on `CN1CCN(CC(=O)N2CCN(c3nccc(Oc4cc(Cl)cc(Cl)c4)n3)CC2)CC1` yielded an IC50 of 24.7 µM.
For `C#Cc1cccc(Nc2ncnc3cc(OCCOC)c(OCCOC)cc23)c1` [ERLOTINIB], the IC50 was 55.5 µM.
In the case of `O=C(c1cc(Cl)ccn1)N1CCN(c2nccc(Oc3cc(Cl)cc(Cl)c3)n2)CC1`, the IC50 is reported as 16.7 µM.

What follows are molecules tested on MDA-MB-231 (assay: Antiproliferative activity against human MDA-MB-231 cells incubated for 48 hrs by MTT assay). Conditions: MDA-MB-231, 48 h.
Assay type: functional, cell-based
How it was run: as §1
For `C#Cc1cccc(Nc2ncnc3cc(OCCOC)c(OCCOC)cc23)c1` [ERLOTINIB], the IC50 was 33.5 µM.

What follows are molecules tested on MDA-MB-231 (assay: Antiproliferative activity against human MDA-MB-231 cells incubated for 72 hrs by MTT assay). Conditions: MDA-MB-231, 72 h.
Assay type: functional, cell-based
How it was run: as §1
With `C#Cc1cccc(Nc2ncnc3cc(OCCOC)c(OCCOC)cc23)c1` [ERLOTINIB] the IC50 was 30.1 µM.
